From ChEMBL document CHEMBL3286393 (J Med Chem, 2014) come the findings set out here.

For test [1], the target named is T1, Prostaglandin G/H synthase 2 (Homo sapiens, UniProt P35354).
T1 sequence (P35354 whole entry): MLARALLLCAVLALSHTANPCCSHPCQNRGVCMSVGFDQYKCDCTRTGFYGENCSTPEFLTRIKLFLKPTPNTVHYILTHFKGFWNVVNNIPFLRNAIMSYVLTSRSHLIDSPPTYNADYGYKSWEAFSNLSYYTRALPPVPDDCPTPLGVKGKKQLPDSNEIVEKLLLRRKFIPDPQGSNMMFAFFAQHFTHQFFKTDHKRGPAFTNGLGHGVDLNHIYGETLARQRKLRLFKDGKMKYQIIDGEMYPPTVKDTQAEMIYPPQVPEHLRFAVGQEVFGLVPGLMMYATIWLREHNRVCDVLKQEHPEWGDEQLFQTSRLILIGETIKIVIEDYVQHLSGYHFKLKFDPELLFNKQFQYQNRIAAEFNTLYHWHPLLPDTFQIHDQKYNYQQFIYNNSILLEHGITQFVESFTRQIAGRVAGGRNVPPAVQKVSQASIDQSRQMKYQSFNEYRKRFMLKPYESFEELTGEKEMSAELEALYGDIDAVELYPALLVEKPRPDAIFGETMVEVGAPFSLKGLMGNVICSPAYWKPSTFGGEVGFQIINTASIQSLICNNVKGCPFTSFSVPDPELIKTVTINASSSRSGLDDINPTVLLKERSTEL
Briefly: Inhibition of COX2-mediated PGF2alpha formation in LPS-stimulated human monocytes preincubated for 15 mins before arachidonic acid substrate addition measured after 30 mins by UPLC-MS/MS analysis. Format: cell-based.

For test [2], the target named is T1, Prostaglandin G/H synthase 2. Briefly: Inhibition of COX2-mediated PGD2 formation in LPS-stimulated human monocytes preincubated for 15 mins before arachidonic acid substrate addition measured after 30 mins by UPLC-MS/MS analysis. Format: cell-based.
In test [3] the test system is Mus musculus. The test can be described thus: Antiinflammatory activity in zymosan-induced peritonitis CD1 mouse model assessed as suppression of neutrophil infiltration at 10 mg/kg, ip administered 30 mins before challenge measured 4 hrs post zymosan challenge relative to control. Format: functional. The following applies: route intraperitoneal. In outline: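 Zymosan peritonitis in male CD-1 mice (n = 5−11): ip dose in 2% DMSO/saline 30 min before ip zymosan. Peritoneal lavage with 3 mL cold PBS at 4 h. Exudate cells counted by light microscopy in a Burker chamber after trypan blue staining; % inhibition vs vehicle.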

The subject of test [4] is Mus musculus. The test can be described thus: Antiinflammatory activity in zymosan-induced peritonitis CD1 mouse model assessed as suppression of MPO activity at 10 mg/kg, ip administered 30 mins before challenge measured 4 hrs post zymosan challenge relative to control. Format: functional. The settings on record: route intraperitoneal. In outline:
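In male CD-1 mice (n = 5−11 per group), dose was given ip in 2% DMSO/saline 30 min before ip zymosan (2 mg/mL, 0.5 mL). Lavage 4 h later. Pelleted exudate cells disrupted; supernatant mixed with 0.167 mg/mL o-dianisidine and 0.0005% H2O2 in PBS, read kinetically by absorbance. U/mL from human neutrophil MPO calibration; % inhibition vs vehicle.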

Test [5] deals with Monocyte. Briefly: Inhibition of thromboxane B2 formation in LPS-stimulated human monocytes preincubated for 15 mins before arachidonic acid substrate addition measured after 30 mins by UPLC-MS/MS analysis. In kind it is functional, cell-based. Summed up: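 Fresh human monocytes (adherence-isolated, >85% CD14+; 5 × 10⁶/well) primed with LPS 1 μg/mL for 24 h. Washed, 15 min preincubation, then 2.5 μM A23187 plus 20 μM arachidonic acid for 30 min. Eicosanoids extracted and measured by UPLC-MS/MS, normalized to PGB1 as relative intensities. Two to three independent experiments.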

Test [6] addresses T2, Polyunsaturated fatty acid lipoxygenase ALOX15 (Homo sapiens, UniProt P16050).
T2 sequence (P16050 whole entry): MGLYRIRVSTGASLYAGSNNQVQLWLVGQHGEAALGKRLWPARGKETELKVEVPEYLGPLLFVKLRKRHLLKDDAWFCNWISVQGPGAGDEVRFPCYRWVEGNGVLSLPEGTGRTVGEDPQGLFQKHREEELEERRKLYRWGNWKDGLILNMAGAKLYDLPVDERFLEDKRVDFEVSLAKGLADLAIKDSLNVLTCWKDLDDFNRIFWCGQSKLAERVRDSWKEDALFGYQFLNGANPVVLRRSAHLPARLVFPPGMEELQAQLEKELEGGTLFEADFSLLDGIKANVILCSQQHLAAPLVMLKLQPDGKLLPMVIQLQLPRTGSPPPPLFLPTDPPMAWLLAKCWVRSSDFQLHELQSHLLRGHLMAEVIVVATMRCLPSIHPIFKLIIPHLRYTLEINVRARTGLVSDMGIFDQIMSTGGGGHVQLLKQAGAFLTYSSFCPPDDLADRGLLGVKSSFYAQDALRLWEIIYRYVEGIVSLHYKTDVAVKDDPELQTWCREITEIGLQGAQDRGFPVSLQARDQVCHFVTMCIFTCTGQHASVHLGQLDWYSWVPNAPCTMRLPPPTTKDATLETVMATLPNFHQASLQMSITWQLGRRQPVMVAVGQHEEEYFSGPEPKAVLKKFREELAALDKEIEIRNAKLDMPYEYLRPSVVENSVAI
Briefly: Inhibition of 15-LO-mediated 15-HETE formation in LPS-stimulated human monocytes preincubated for 15 mins before arachidonic acid substrate addition measured after 30 mins by UPLC-MS/MS analysis. Format: cell-based.

A word on the IC50: it is the concentration that inhibits the measured activity by half. A low value points to inhibition by little substance. In general, inhibition in vivo refers to the share of the control response that was lost under treatment. Regarding `COc1cc(/C=C/c2cc(/C=C/c3cc(CC=C(C)C)c(O)c(OC)c3)[nH]n2)cc(CC=C(C)C)c1O`, the IC50 in test [1] and in test [2] was > 10000 nM throughout. The figures for the inhibition in vivo at 10 mg/kg in test [3] and in test [4] were 75% and 39%, respectively.

`COc1cc(/C=C/C(=O)CC(=O)/C=C/c2ccc(O)c(OC)c2)ccc1O` [CURCUMIN]: the half-inhibitory concentration (IC50) in test [5] and in test [6] was 1200 nM each time.
